Assay outcomes: PubChem, several laboratories
A selection: hits, their analogues and other compounds. The true share with any hit is near 1.6%.
TPT1 inhibitor – C. albicans TPT1 enzyme inhibition; recombinant caTPT1, FP RNA substrate dephosphorylation; inhibition, % at 5 µM; 300,000 tested, 0.81% active;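 active means inhibition above the mean of all tested compounds plus 3 SD, set per screening campaign, cut at about 24% in these data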;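 further: plate controls were DMSO alone for no effect and ferristatin control at 100 nM for full effect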
SENP1 inh – blocks the human SENP1 SUMO protease catalytic domain. Q9P0U3. recombinant SENP1 catalytic domain, CyPet-SUMO1-YPet FRET cleavage. inhibition, % at 10 µM. 360,000 tested, 0.21% active. AID 624204;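 active means inhibition at least 30% at 10 µM, raw YFP signal under a set limit, fluorescence ratio 0.5 to 1.5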;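 further: 0% = enzyme with DMSO and 100% = no enzyme wells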
Target sequence (Q9P0U3 419-644 limits assumed): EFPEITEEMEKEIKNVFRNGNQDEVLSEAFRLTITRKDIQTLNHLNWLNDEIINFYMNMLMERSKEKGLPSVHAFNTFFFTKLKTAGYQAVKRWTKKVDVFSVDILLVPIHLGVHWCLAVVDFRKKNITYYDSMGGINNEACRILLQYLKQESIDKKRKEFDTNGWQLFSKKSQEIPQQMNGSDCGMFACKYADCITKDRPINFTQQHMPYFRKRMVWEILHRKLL
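Assay system: hSENP1 catalytic domain, recombinant. Amount: SENP1 enzyme, 20 pM final. Schedule: 50 min reaction, RT, dark. Technique: FRET, CFP and YFP emission. Control set: no-enzyme wells low, DMSO-plus-enzyme wells high control.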
Rpn11 block – Rpn11 (human) deubiquitinase inhibition; O00487; human 26S proteasome, Ub4-pepOG fluorescence polarization; 20S core pre-blocked with epoxomicin; inhibition, % at 20 µM; 360,000 tested, 0.59% active; AID 588493;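 active means inhibition at 20 µM, scaled to each plate's controls, above about 33%, limit read from the data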
HNF4A DNA FP – change in binding of human HNF4 alpha to DNA; HNF4a-FITC DNA binding, fluorescence polarization, 1 h; 360,000 tested, 0.3% active; activity change, % at 10 µM; in the data active means activity change above about 30%, passing the limit was not always enough
CSN inh – CSN deneddylation inhibition; Q92905; Purified CSN, SCF-Nedd8-OG deneddylation, fluorescence polarization; inhibition, % at 12.5 µM; 360,000 tested, 0.38% active;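 active means pattern-corrected inhibition above about 35%, with an unprinted fluorescence ratio check between 0.5 and 1.5, limit read from the data, passing the limit was not always enough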;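 further: 0% = enzyme with substrate and 100% = substrate without enzyme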
Target sequence (Q92905 whole entry, looked up, one chain of several): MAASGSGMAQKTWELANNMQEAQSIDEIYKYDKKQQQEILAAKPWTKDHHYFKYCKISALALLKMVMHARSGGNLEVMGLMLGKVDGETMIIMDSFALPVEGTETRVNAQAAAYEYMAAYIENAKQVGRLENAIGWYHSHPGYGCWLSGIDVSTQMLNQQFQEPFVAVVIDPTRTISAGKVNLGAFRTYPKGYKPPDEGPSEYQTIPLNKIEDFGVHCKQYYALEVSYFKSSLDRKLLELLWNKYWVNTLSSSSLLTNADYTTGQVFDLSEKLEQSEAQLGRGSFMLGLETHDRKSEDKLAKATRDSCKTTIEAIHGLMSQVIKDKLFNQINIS
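Test system: Human Csn5 produced in HEK293T cells | Compound: 12.5 µM single point | Times: 90 min, room temperature | Signal: Fluorescence polarization readout | Read-out basis: % inhibition of substrate cleavage by Csn5 | Controls: no-enzyme wells high, enzyme-with-substrate wells low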
Numbers without * were called inactive; . = no result given.

SMILES | TPT1 inhibitor | SENP1 inh | Rpn11 block | HNF4A DNA FP | CSN inh
CN(C)c1ccc(N2CC(C)(C)C2=O)cc1 | -3 | 0 | -7 | 0 | -12
Cn1nc(-c2ccc(C(=O)Nc3ccc(F)cc3)cc2)c2ccccc2c1=O | -1 | -1 | 25 | 1 | 44*
COC(=O)c1sccc1NC(=O)c1ccc(OC)cc1OC | -1 | 2 | 2 | 8 | -5
O=C(CSc1ncccc1C(=O)O)c1ccc2ccccc2c1 | -1 | -1 | 0 | 3 | -1
CCOC(=O)c1c(NC(=O)CSc2cccc[n+]2[O-])sc(C(=O)Nc2ccccc2)c1C | 17 | 7 | 17 | 6 | 105*
N#CCSc1ncnc2sc3c(c12)CCC3 | 12 | -28 | 5 | 9 | 38*
Nc1c(C(=O)NCc2ccco2)c2nc3ccccc3nc2n1CCc1ccc(F)cc1 | 20 | -22 | 43* | 13 | 43*
O=c1ccc(-c2ccc(S(=O)(=O)NCc3cccc(Br)c3)s2)n[nH]1 | -2 | 1 | -5 | 36* | -4
O=[N+]([O-])c1ccc(N/N=C/c2sc(N3CCOCC3)nc2-c2ccccc2)c(S(=O)(=O)Nc2ccc(Cl)cc2)c1 | . | -8 | 35 | 59* | 35
COc1ccc(C(CNC(=O)c2cccc(S(=O)(=O)N3CCCCC3)c2)N2CCCC2)cc1 (centres undefined) | . | 2 | -2 | 1 | -2
C=CCCC(=O)N1C[C@@H](CO)[C@@H](NC)C[C@H]1c1ccccc1Br | . | 2 | 2 | 0 | 107*
CSc1ccc(CN2CCC2(C)C(=O)Nc2ccc3c(c2)OCO3)cc1 (centres undefined) | . | 1 | -5 | -3 | -1
CCOC(=O)CC(NS(=O)(=O)c1ccc(OC)c(C)c1)c1cccc([N+](=O)[O-])c1 (centres undefined) | -1 | 0 | -4 | 1 | -11
COc1ccccc1/C=C1\Cc2ccccc2C1=O | . | -25 | -2 | 2 | 1
CC(=O)OCCc1c2ccccc2c(CCCN(C)C)c2ccccc12 | -2 | -17 | 11 | 132* | 71*
CCCC(C)CO (centres undefined) | . | 2 | 5 | 2 | -2
CCCOc1ccc(/C=C2/C(=O)ON=C2C)cc1OCC | -2 | 0 | 1 | 0 | 5
CCCS(=O)(=O)NC(=O)C1(C)CCN(C(=O)c2cccc(C(F)(F)F)c2)C1 (centres undefined) | . | 1 | -2 | 3 | 0
NC(=O)c1ccc(NC(=O)COC(=O)/C=C/c2ccc(Br)o2)cc1 | . | -4 | 6 | -22 | 48*
Cc1cnc(CNC(=O)C2CCC(=O)N(CCc3ccc(Cl)cc3)C2)cn1 (centres undefined) | . | 1 | -5 | -2 | -2
O=C(COC(=O)CC12CC3CC(CC(C3)C1)C2)Nc1cccnc1Cl | -1 | 2 | -1 | -1 | -1
CC(=O)Nc1ccc(C(=O)CN2CCN(c3ccccc3)CC2)cc1 | 4 | -3 | 8 | 19 | 100*
C=CCNC(=O)c1ccsc1N | . | -2 | . | -10 | -15
COc1ccc(CNC(=O)CCC(=O)c2ccc(F)cc2)cc1OC | . | 2 | -3 | 1 | 66*
Fc1cccc(CCN2CCNC[C@@H]2Cc2ccccc2)c1 | 0 | -2 | -5 | 2 | 38*
SMILES | TPT1 inhibitor | SENP1 inh | Rpn11 block | HNF4A DNA FP | CSN inh
CCCCCCN1C=CC(=C2C(=O)c3ccccc3C2=O)C=C1 | 1 | 48* | -2 | 3 | 7
Nc1nc(-c2ccc(Oc3ccccc3)cc2)c(CC(=O)O)s1 | . | -7 | . | 11 | 42*
Cc1noc(/C=C/c2ccc(-c3ccccc3Cl)o2)c1[N+](=O)[O-] | 138* | 12 | . | 23 | 59
CCCCN(c1ccccc1)S(=O)(=O)c1cccc(C(=O)Nc2c(C)n(C)n(-c3ccccc3)c2=O)c1 | . | -1 | 2 | -2 | -4
O=c1cc(-c2ccccc2Cl)oc2c(NS(=O)(=O)c3cc(Cl)cc(Cl)c3O)ccc(O)c12 | 2 | 1 | 10 | -22 | 47*
O=C(c1cccc(C(=O)N2CCN(c3ccccc3F)CC2)c1)N1CCN(c2ccccc2F)CC1 | 4 | -3 | -4 | 2 | -7
N#Cc1ccc(-c2ccc(OCC(=O)NCCCN3CCCC3=O)cc2)cc1 | -1 | 1 | 15 | 0 | -1
CCN1C(=O)/C(=C2/Sc3ccc(OC)cc3N2C)SC1=Nc1ccc(OC)cc1 | 3 | -144 | -4 | 4 | -5
COc1ccc(-c2ccc3c(=O)cc(-c4ccsc4)oc3c2)cn1 | . | -6 | . | 63* | 104*
C(=N\Nc1ncnc2nc[nH]c12)/c1cccs1 | -2 | -1 | -3 | -2 | -5
O=C(c1ccccc1)C1C(c2ccccc2)C1[N+](=O)[O-] (centres undefined) | 0 | 2 | -1 | -2 | 3
c1csc(-c2nc3ccccc3[nH]2)c1 | -2 | 5 | 0 | -3 | -6
Cc1cc(NCCCOC(C)C)n2c(nc3ccccc32)c1C#N | 3 | -113 | 35 | 9 | 52*
CC(C)=CCC[C@H](C)C[C@@H]1Cc2[nH][nH]c(=O)c2[C@@H](c2ccc(F)cc2)O1 | . | 1 | . | -1 | -2
COCCN1C(=O)Cc2c1nc(N)c1c(N)nc(N3CCN(c4ccc(F)cc4)CC3)c(C#N)c21 | 28* | -23 | 24 | 9 | 13
O=c1[nH]c2ccccc2nc1-c1nnnn1C1CCCC1 | . | -43 | . | -1 | -5
C=CCc1ccc(OCC(O)CN2CCCCC2)c(OC)c1 (centres undefined) | -3 | -2 | 0 | 50* | 1
O=C(NCCc1ccccc1)c1ccc2c(=O)[nH]c3c(C(=O)NCC4CCCO4)sc(=S)n3c2c1 (centres undefined) | 10 | 54* | 10 | 7 | 0
COCCN(C(=O)c1cc(-c2ccco2)nc2ccccc12)c1c(N)n(Cc2ccccc2)c(=O)[nH]c1=O | . | -8 | -17 | -20 | 37*
CCNC(=O)CN(C1CCCCC1)S(=O)(=O)c1ccc(F)cc1 | 0 | 2 | . | 37* | 4
CCOC(=O)C1=C(CSc2nc(-c3ccccc3)ccc2C#N)OC(N)=C(C#N)C1c1ccc(OC)cc1 (centres undefined) | 23 | -24 | . | 39* | 20
O=C1c2ccc(Cl)cc2S(=O)(=O)c2cccc(C(=O)N3CCN(c4ncc(Br)cn4)CC3)c21 | . | 1 | 0 | 2 | 0
N#Cc1cc2cc3c(cc2nc1Cl)OCCO3 | . | -23 | 36 | 18 | 61*
